Data taken from ChEMBL document CHEMBL4219177, “Synthesis and evaluation of the antibacterial activities of aryl substituted dihydrotriazine derivatives” (Bioorg Med Chem Lett, 2018).
Values after ≈ are worked out from the molar mass of the structure shown.

Experiments:
[1] = system: Staphylococcus aureus; experiment: Antibacterial activity against Staphylococcus aureus 4220 after 24 hrs by two-fold serial dilution method; assay type: functional; conditions: RN4220, 24 h
Method in brief: (§1)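 Broth microdilution MIC. Bacteria were grown to mid-log phase in Mueller-Hinton broth, diluted 1000-fold, and inoculated at 10^5 CFU/mL. Compounds in DMSO (final ≤0.05%) were tested as two-fold serial dilutions from 64 to 0.25. Plates were incubated 24 h at 37 °C and growth read as absorbance at 650 nm. MIC = concentration completely inhibiting growth. Experiments were run three times.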

[2] = system: Staphylococcus aureus; experiment: Antibacterial activity against quinolone-resistant Staphylococcus aureus isolate CCARM 3505 after 24 hrs by two-fold serial dilution method; assay type: functional; conditions: isolate CCARM 3505, 24 h; method in brief: as §1
[3] = system: Staphylococcus aureus; experiment: Antibacterial activity against methicillin-resistant Staphylococcus aureus isolate CCARM 3167 after 24 hrs by two-fold serial dilution method; assay type: functional; conditions: isolate CCARM 3167, 24 h
[4] = system: Streptococcus mutans; experiment: Antibacterial activity against Streptococcus mutans 3289 after 24 hrs by two-fold serial dilution method; assay type: functional; conditions: Streptococcus mutans, 3289, 24 h
[5] = system: Candida albicans; experiment: Antifungal activity against Candida albicans 7535 after 24 hrs by two-fold serial dilution method; assay type: functional; conditions: Candida albicans, 7535, 24 h
[6] = system: Escherichia coli; experiment: Antibacterial activity against Escherichia coli 1924 after 24 hrs by two-fold serial dilution method; assay type: functional; conditions: Escherichia coli, 1924, 24 h
Method in brief: (§2)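 Bacteria grown to mid-log phase in Mueller-Hinton broth, diluted 1000-fold, and inoculated at 10^5 CFU/mL. Compounds were dissolved in DMSO (final ≤0.05%) and two-fold serially diluted. MIC was the lowest concentration giving complete growth inhibition after 24 h at 37 °C, with growth read as absorbance at 650 nm. Each experiment was run three times.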

[7] = system: Pseudomonas aeruginosa; experiment: Antibacterial activity against Pseudomonas aeruginosa 2742 after 24 hrs by two-fold serial dilution method; assay type: functional; conditions: Pseudomonas aeruginosa, 2742, 24 h; method in brief: as §2
[8] = system: Salmonella typhimurium; experiment: Antibacterial activity against Salmonella typhimurium 2421 after 24 hrs by two-fold serial dilution method; assay type: functional, Salmonella enterica subsp. enterica serovar Typhimurium; conditions: Salmonella enterica, 2421, 24 h; method in brief: as §2
[9] = system: L02; experiment: Cytotoxicity against human L02 cells assessed as growth inhibition after 24 hrs by MTT assay; assay type: cell-based; conditions: L02, 24 h
[10] = system: Staphylococcus aureus; experiment: Potency index, ratio of moxifloxacin MIC to compound MIC for quinolone-resistant Staphylococcus aureus isolate CCARM 3505; assay type: functional
[11] = system: Staphylococcus aureus; experiment: Potency index, ratio of gatifloxacin MIC to compound MIC for quinolone-resistant Staphylococcus aureus isolate CCARM 3505; assay type: functional
[12] = system: Escherichia coli; experiment: Potency index, ratio of moxifloxacin MIC to compound MIC for Escherichia coli 1924; assay type: functional
[13] = system: Escherichia coli; experiment: Potency index, ratio of gatifloxacin MIC to compound MIC for Escherichia coli 1924; assay type: functional
[14] = biological target: Dihydrofolate reductase (Staphylococcus aureus) (UniProt P0A017); experiment: Inhibition of Staphylococcus aureus DHFR at 10 uM after 1.5 hrs by ELISA relative to control; conditions: Staphylococcus aureus subsp. aureus RN4220
Dihydrofolate reductase (Staphylococcus aureus), sequence (P0A017 2-159 limits assumed): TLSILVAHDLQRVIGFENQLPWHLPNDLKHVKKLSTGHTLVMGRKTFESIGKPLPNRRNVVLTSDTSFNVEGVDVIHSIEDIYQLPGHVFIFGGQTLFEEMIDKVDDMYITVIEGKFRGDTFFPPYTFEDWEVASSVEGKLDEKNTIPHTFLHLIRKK

Row | Structure (SMILES) | MIC [1] | MIC [2] [µg/mL] | MIC [3] | MIC [4] [µg/mL] | MIC [5] [µg/mL] | MIC [6] [µg/mL] | MIC [7] [µg/mL] | MIC [8] [µg/mL] | IC50 [9] [µM] | Ratio [10] | Ratio [11] | Ratio [12] | Ratio [13] | inhibition [14] [%]
1 | CN(C)C1=NC(c2ccc3cc(OCc4cccc(Cl)c4)ccc3c2)N=C(N)N1 (stereo not drawn) | 2 µg/mL | 1 (≈ 2.45 µM) | 1 µg/mL | 2 (≈ 4.9 µM) | 1 (≈ 2.45 µM) | 1 (≈ 2.45 µM) | 64 (≈ 157 µM) | 64 (≈ 157 µM) |  |  |  |  |  | 
2 | CN(C)C1=NC(c2ccc3cc(OCc4ccccc4Cl)ccc3c2)N=C(N)N1 (stereo not drawn) | 2 µg/mL | 1 (≈ 2.45 µM) | 1 µg/mL | 2 (≈ 4.9 µM) | 1 (≈ 2.45 µM) | 1 (≈ 2.45 µM) | 64 (≈ 157 µM) | 64 (≈ 157 µM) |  |  |  |  |  | 
3 | CN(C)C1=NC(c2ccc3cc(OCc4ccccc4)ccc3c2)N=C(N)N1 (stereo not drawn) | 16 µg/mL | 8 (≈ 21.4 µM) | 8 µg/mL | 8 (≈ 21.4 µM) | 8 (≈ 21.4 µM) | 8 (≈ 21.4 µM) | > 64 | > 64 |  |  |  |  |  | 
4 | CN(C)C1=NC(c2ccc(/C=C/C(=O)c3ccc(Br)cc3)cc2)N=C(N)N1 (stereo not drawn) | 16 µg/mL | 8 (≈ 18.8 µM) | 8 µg/mL | 16 (≈ 37.5 µM) | 16 (≈ 37.5 µM) | 16 (≈ 37.5 µM) | > 64 | > 64 |  |  |  |  |  | 
5 | CN(C)C1=NC(c2ccc3cc(OCc4ccc(Br)cc4)ccc3c2)N=C(N)N1 (stereo not drawn) | 1 µg/mL | 1 (≈ 2.21 µM) | 1 µg/mL | 1 (≈ 2.21 µM) | 1 (≈ 2.21 µM) | 1 (≈ 2.21 µM) | 64 (≈ 141 µM) | 64 (≈ 141 µM) |  |  |  |  |  | 
6 | Cc1ccc(C(=O)/C=C/c2ccc(C3N=C(N)NC(N(C)C)=N3)cc2)cc1 (stereo not drawn) | 32 µg/mL | 16 (≈ 44.3 µM) | 16 µg/mL | 16 (≈ 44.3 µM) | 16 (≈ 44.3 µM) | 32 (≈ 88.5 µM) | > 64 | > 64 |  |  |  |  |  | 
7 | Cc1ccc(COc2ccc3cc(C4N=C(N)NC(N(C)C)=N4)ccc3c2)cc1 (stereo not drawn) | 2 µg/mL | 2 (≈ 5.16 µM) | 2 µg/mL | 2 (≈ 5.16 µM) | 4 (≈ 10.3 µM) | 2 (≈ 5.16 µM) | 64 (≈ 165 µM) | 64 (≈ 165 µM) |  |  |  |  |  | 
8 | CN(C)C1=NC(c2ccc3cc(OCc4ccc(Cl)cc4Cl)ccc3c2)N=C(N)N1 (stereo not drawn) | 1.13 µM | 0.5 (≈ 1.13 µM) | 2.27 µM | 1 (≈ 2.26 µM) | 1 (≈ 2.26 µM) | 0.5 (≈ 1.13 µM) | 64 (≈ 145 µM) | 64 (≈ 145 µM) | 58.9 | 8 | 16 | 4 | 4 | 58
9 | CN(C)C1=NC(c2ccc(OCC(=O)c3ccccc3)cc2)N=C(N)N1 (stereo not drawn) | > 64 µg/mL | > 64 | > 64 µg/mL | > 64 | > 64 | > 64 | > 64 | > 64 |  |  |  |  |  | 
10 | Cc1ccc(C(=O)/C=C/c2ccc(C3N=C(N)NC(N(C)C)=N3)cc2)c(C)c1 (stereo not drawn) | 32 µg/mL | 32 (≈ 85.2 µM) | 32 µg/mL | 32 (≈ 85.2 µM) | 32 (≈ 85.2 µM) | 32 (≈ 85.2 µM) | > 64 | > 64 |  |  |  |  |  | 
11 | CN(C)C1=NC(c2ccc(OCc3ccccc3)cc2)N=C(N)N1 (stereo not drawn) | 64 µg/mL | 32 (≈ 98.9 µM) | 32 µg/mL | 32 (≈ 98.9 µM) | 32 (≈ 98.9 µM) | 32 (≈ 98.9 µM) | > 64 | > 64 |  |  |  |  |  | 
12 | COc1ccccc1C(=O)/C=C/c1ccc(C2N=C(N)NC(N(C)C)=N2)cc1 (stereo not drawn) | 64 µg/mL | 64 (≈ 170 µM) | 64 µg/mL | 64 (≈ 170 µM) | 32 (≈ 84.8 µM) | 64 (≈ 170 µM) | > 64 | > 64 |  |  |  |  |  | 
13 | CN(C)C1=NC(c2ccc3cc(OCc4ccc(Cl)cc4)ccc3c2)N=C(N)N1 (stereo not drawn) | 1 µg/mL | 1 (≈ 2.45 µM) | 1 µg/mL | 1 (≈ 2.45 µM) | 1 (≈ 2.45 µM) | 1 (≈ 2.45 µM) | 64 (≈ 157 µM) | 64 (≈ 157 µM) |  |  |  |  |  | 
14 | CN(C)C1=NC(c2ccc(OCc3ccc(F)cc3)cc2)N=C(N)N1 (stereo not drawn) | 64 µg/mL | 64 (≈ 187 µM) | 32 µg/mL | 64 (≈ 187 µM) | 64 (≈ 187 µM) | 64 (≈ 187 µM) | > 64 | > 64 |  |  |  |  |  | 
